Where “and” joins values, the source holds several entries; their conditions need not be identical. Equal values may be shown once. Read-outs that look alike come from different tables or passages of the source.
How the values were obtained:
[1] = test system: C. albicans ATCC 10231 (strain A); experiment: ROS induction assay; type: cell-based, Candida albicans; conditions: 1× and 2× MIC, 1-h treatment; H2O2 1 mM
Outline: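 C. albicans ATCC 10231 cells were incubated 1 h at 37 °C with test compound at 1× or 2× MIC, with no drug (negative control), or with 1 mM H₂O₂ (positive control). DCFH-DA (40 µg/mL) was then added. ROS were detected and imaged by fluorescence microscopy.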

[2] = test system: Aspergillus flavus ATCC MYA-3631; experiment: MIC, broth dilution, strain K; type: cell-based; conditions: Aspergillus flavus
[3] = test system: Candida albicans ATCC 10231; experiment: MIC, broth dilution, strain A; type: cell-based; conditions: Candida albicans
Outline: (§1)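 Broth dilution MIC assay on the Candida panel: C. albicans strains A–G, C. glabrata (H), C. krusei (I) and C. parapsilosis (J). Test compounds were delivered in DMSO, with DMSO kept below 1% in the assay. The MIC is reported in µg/mL, with µM in parentheses. Reference antifungals (a polyene and four azoles) were run alongside.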

[4] = test system: C. albicans ATCC 90819(R); experiment: MIC, broth dilution, strain D; type: cell-based, Candida albicans; conditions: Candida albicans
Outline: as §1

[5] = test system: C. albicans ATCC MYA-2310(S); experiment: MIC, broth dilution, strain E; type: cell-based, Candida albicans; conditions: Candida albicans
Outline: as §1

[6] = test system: C. albicans ATCC 64124 (strain B); experiment: Time-kill assay; type: cell-based, Candida albicans
[7] = test system: C. albicans ATCC MYA-2876(S); experiment: MIC, broth dilution, strain C; type: cell-based, Candida albicans; conditions: Candida albicans
Outline: as §1

[8] = test system: C. albicans ATCC MYA-1237(R); experiment: MIC, broth dilution, strain F; type: cell-based, Candida albicans; conditions: Candida albicans
Outline: as §1

[9] = test system: murine red blood cells (mRBCs); conditions: data previously presented; cited from earlier work
[10] = Mammalian cytotoxicity, resazurin assay, HEK293; type: cell-based; conditions: human, HEK293 cells
[11] = test system: C. albicans ATCC 64124; experiment: MIC, broth dilution, strain B; type: cell-based, Candida albicans; conditions: Candida albicans
Outline: as §1

[12] = test system: C. albicans ATCC MYA-1003(R); experiment: MIC, broth dilution, strain G; type: cell-based, Candida albicans; conditions: Candida albicans
Outline: as §1

[13] = test system: Aspergillus nidulans ATCC 38163; experiment: MIC, broth dilution, strain L; type: cell-based; conditions: Aspergillus nidulans
[14] = test system: Aspergillus terreus ATCC MYA-3633; experiment: MIC, broth dilution, strain M; type: cell-based; conditions: Aspergillus terreus
[15] = read-out: MIC (MIC-0) in µM (parentheses)

MIC ([2]; read-out: MIC (MIC-0)): 6.25 µg/mL
MIC [2, 15]: 22.8 µM
MIC ([3]; ATCC10231, read-out: MIC (MIC-0)): 12.5 µg/mL
MIC ([3]; ATCC10231, read-out: MIC (MIC-0) in µM (parentheses)): 45.6 µM
MIC ([4]; ATCC90819, read-out: MIC (MIC-0)): 1.56 µg/mL
MIC ([4]; ATCC90819, read-out: MIC (MIC-0) in µM (parentheses)): 5.69 µM
MIC ([5]; read-out: MIC (MIC-0)): 3.13 µg/mL
MIC [5, 15]: 11.4 µM
MIC ([7]; read-out: MIC (MIC-0)): 12.5 µg/mL
MIC [7, 15]: 45.6 µM
MIC ([8]; read-out: MIC (MIC-0)): > 12.5 µg/mL
MIC [8, 15]: > 45.6 µM
MIC ([11]; ATCC64124, read-out: MIC (MIC-0)): 12.5 µg/mL
MIC ([11]; ATCC64124, read-out: MIC (MIC-0) in µM (parentheses)): 45.6 µM
MIC ([12]; read-out: MIC (MIC-0)): 12.5 µg/mL
MIC [12, 15]: 45.6 µM
MIC ([13]; ATCC38163, read-out: MIC (MIC-0)): 1.56 µg/mL
MIC ([13]; ATCC38163, read-out: MIC (MIC-0) in µM (parentheses)): 5.69 µM
MIC ([14]; read-out: MIC (MIC-0)): 1.56 µg/mL
MIC [14, 15]: 5.69 µM
Compound: O=c1c2ccccc2[se]n1-c1ccccc1 [Compound 1, ebselen]
ROS induction (DCFH-DA fluorescence) [1]: highly fluorescent
time of complete fungal cell death ([6]; 1× MIC (12.5 µg/mL)): 6 h
time-kill effect ([6]; 1× MIC (1 12.5, 2a 12.5, 3a 0.39, AmB 3.9 µg/mL)): fungicidal
time from which completely fungicidal ([6]; 2× MIC): 3 h
time-kill effect ([6]; 2× MIC (1 25, 2a 25, 3a 0.78, AmB 7.8 µg/mL)): completely fungicidal
fungicidal concentration ([6]; time-kill curves): 12.5 µg/mL and 45.6 µM
concentration until which no significant hemolytic activity was shown [9]: 15.6 µg/mL and 56.9 µM
IC50 [10]: > 10 µg/mL and > 36.5 µM

From paper PMC5060091 (ChemMedChem, 2016)
